Test results as given in ChEMBL document CHEMBL2093137, “WHO-TDR NTD Screening”.
Converted amounts (≈) assume the structure as drawn.

How the values were obtained:
Onchocerca lienalis = assay: (§1) WHO-TDR: Onchocerciasis; format: functional; design: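 at 12.5 µM on microfilariae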
Summary of the method: (§2)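 Values are reported as percent inhibition and as IC50. They come from a whole-organism screen of a 10,000-compound diverse Life Chemicals library against microfilariae of Onchocerca ochengi or Onchocerca lienalis. The screen followed previously published standard procedures, with reference drugs as positive controls.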

Schistosoma mansoni [1] = assay: (§3) WHO-TDR: Schistosomiasis; format: functional; design: concentration or dose not given beside the values
Summary of the method: (§4)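 Values are reported as percent inhibition and IC50. They come from a whole-organism screen of a 10,000-compound diverse Life Chemicals library against larval and/or adult worms of Schistosoma mansoni, Puerto Rican strain. The library had been filtered for drug-likeness and reactive groups.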

Schistosoma mansoni [2] = assay: as §3; format: functional, organism-based; summary of the method: as §4
[3] = tested on: Trypanosoma brucei brucei; assay: WHO-TDR: Human African Trypanosomiasis (HAT); format: functional, organism-based; conditions: Squib-427
Summary of the method: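 Whole-organism screen of a 10,000-compound diverse library from Life Chemicals, filtered for drug-likeness and reactive groups, against bloodstream forms of Trypanosoma brucei Squib 427 strain. The assay followed previously published standard procedures, with reference drugs as positive controls. Antiparasitic potency is reported as IC50.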

Trypanosoma cruzi = assay: WHO-TDR: Chagas disease; format: functional, organism-based, Homo sapiens; conditions: MRC5
Summary of the method: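 Each IC50 reflects antiparasitic potency against intracellular amastigotes of Trypanosoma cruzi Tulahuen CL2 beta-galactosidase strain. These were cultured in MRC-5SV2 human lung fibroblasts and exposed to a 10,000-compound diverse Life Chemicals library screened according to published standard procedures with a reference drug as positive control.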

[4] = WHO-TDR: Cytotoxicity; format: toxicity, cell-based; conditions: human, MRC5 cells
Plasmodium falciparum K1 = assay: WHO-TDR: Malaria; format: functional, organism-based, Homo sapiens; conditions: Erythrocyte
Summary of the method: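 Whole-organism screen of a 10,000-compound diverse library from Life Chemicals, filtered for drug-likeness and reactive groups, against intra-erythrocytic Plasmodium falciparum K1 strain in human red blood cells. The assay followed previously published standard procedures, with a reference drug as positive control. Antiplasmodial potency is reported as IC50.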

Leishmania infantum = assay: WHO-TDR: Leishmaniasis; format: functional, organism-based, Mus musculus; conditions: Macrophage
Summary of the method: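 Whole-organism screen of a 10,000-compound diverse library from Life Chemicals, filtered for drug-likeness and reactive groups, against intracellular amastigotes of Leishmania infantum MHOM/MA(BE)/67 in murine peritoneal macrophage host cells. The assay followed previously published standard procedures, with a reference drug as positive control. Antiparasitic potency is reported as IC50.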

Onchocerca ochengi = assay: as §1; format: functional; design: concentration or dose not given beside the values; summary of the method: as §2;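 note: at 12.5 µM on microfilariae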
Brugia malayi = assay: WHO-TDR: Lymphatic Filariasis; format: functional; design: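 tested at 10 µM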
Summary of the method: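 Values are percent inhibition and IC50 from a whole-organism screen against Brugia malayi microfilariae. The compounds, 10,000 in all, came from a diverse Life Chemicals library filtered for drug-likeness and reactive groups.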

SMILES	% Inhibition (Onchocerca lienalis)	% Inhibition (Schistosoma mansoni [1])	IC50 (Schistosoma mansoni [2])	IC50 [3]	IC50 (Trypanosoma cruzi)	IC50 [4]	IC50 (Plasmodium falciparum K1)	IC50 (Leishmania infantum)	% Inhibition (Onchocerca ochengi)	% Inhibition (Brugia malayi)
CN(CC1CCCO1)S(=O)(=O)c1ccc(C(=O)Nc2cccc(-c3nc4ccccc4o3)c2)cc1 (configuration not stated)	13.3%	100%	7.4 µM	4.38 µg/mL (≈ 8.92 µM)	> 8.86 µg/mL	> 8.86 µg/mL	> 8.86 µg/mL	4.66 µg/mL (≈ 9.49 µM)		
O=C(Nc1cc2ccccc2cc1NC(=O)c1ccc2c(c1)OCCO2)c1ccc2c(c1)OCCO2	13.3%	100%	8.8 µM	> 14.5 µg/mL	> 14.5 µg/mL	> 14.5 µg/mL	> 14.5 µg/mL	> 14.5 µg/mL		
Cc1nc(-c2ccccc2)sc1C(=O)Nc1cccc(-c2cn3c(n2)SCC3)c1	0%	100%	2.7 µM	> 12.6 µg/mL	10.5 µg/mL (≈ 25 µM)	8.81 µg/mL (≈ 21.1 µM)	10.4 µg/mL (≈ 24.8 µM)	4.07 µg/mL (≈ 9.71 µM)		
COc1cc(OC)cc(C(=O)N(CCCN(C)C)c2nc3c(C)c(C)ccc3s2)c1	0%	100%	5.7 µM	0.456 µg/mL (≈ 1.07 µM)	4.66 µg/mL (≈ 10.9 µM)	2.84 µg/mL (≈ 6.64 µM)	1.13 µg/mL (≈ 2.64 µM)	4.51 µg/mL (≈ 10.5 µM)		
O=C(NCc1nnnn1-c1ccc(Cl)cc1)C1c2ccccc2Oc2ccccc21	0%	100%	6.6 µM	> 12.5 µg/mL	> 12.5 µg/mL	> 12.5 µg/mL	> 12.5 µg/mL	> 12.5 µg/mL		
O=C(CSc1nncc(=O)[nH]1)Nc1ccc(Br)cc1	0%	100%	5.2 µM	3.24 µg/mL (≈ 9.49 µM)	2.82 µg/mL (≈ 8.26 µM)	1.76 µg/mL (≈ 5.15 µM)	0.966 µg/mL (≈ 2.83 µM)	> 10.2 µg/mL		
CCN(CC)c1cc(C)nc(Nc2ccc(NC(=O)c3c(F)cccc3F)cc2)n1	-1%	100%	7.4 µM	3.63 µg/mL (≈ 8.81 µM)	0.26 µg/mL (≈ 0.632 µM)	2.86 µg/mL (≈ 6.95 µM)	0.77 µg/mL (≈ 1.87 µM)	3.9 µg/mL (≈ 9.49 µM)		
CCN(c1ccccc1)S(=O)(=O)c1ccc(C(=O)Nc2sc3c(c2C(=O)NC)CCCC3)cc1	13.3%	100%	9.9 µM	> 11 µg/mL	5.24 µg/mL (≈ 10.5 µM)	> 11 µg/mL	7.35 µg/mL (≈ 14.8 µM)	> 11 µg/mL		
C=CCN(CC=C)S(=O)(=O)c1ccc(C(=O)Nc2nc3ccc(C(C)C)cc3s2)cc1	0%	100%	5.7 µM	> 11 µg/mL	4.48 µg/mL (≈ 9.84 µM)	> 11 µg/mL	> 11 µg/mL	> 11 µg/mL		
CCc1ccc(NC(=O)c2oc3ccccc3c2NC(=O)Cc2cccs2)cc1	0%	100%	6.5 µM	> 12.1 µg/mL	> 12.1 µg/mL	> 12.1 µg/mL	> 12.1 µg/mL	> 12.1 µg/mL		
CCOc1ccc(C(=O)Nc2ccc(Nc3nc(C)cc(N(CC)CC)n3)cc2)cc1OCC	20%	100%	8.3 µM	4.4 µg/mL (≈ 9.49 µM)	0.428 µg/mL (≈ 0.922 µM)	3.94 µg/mL (≈ 8.5 µM)	0.51 µg/mL (≈ 1.1 µM)	4.5 µg/mL (≈ 9.71 µM)		
CCN(CC)c1cc(C)nc(Nc2ccc(NC(=O)c3cccs3)cc2)n1	-1%	100%	4.7 µM	0.472 µg/mL (≈ 1.24 µM)	0.295 µg/mL (≈ 0.773 µM)	2.96 µg/mL (≈ 7.76 µM)	0.378 µg/mL (≈ 0.99 µM)	3.7 µg/mL (≈ 9.71 µM)		
COc1ccc(N2CCCS2(=O)=O)cc1NC(=O)c1cc(Cl)ccc1OC	13.3%	100%	4.3 µM	4.31 µg/mL (≈ 10.5 µM)	5.04 µg/mL (≈ 12.3 µM)	> 12.3 µg/mL	> 12.3 µg/mL	0.399 µg/mL (≈ 0.971 µM)		
COC(=O)c1sc(-c2ccccc2)cc1NC(=O)CCS(=O)(=O)c1ccccc1	13.3%	100%	8.2 µM	> 9.7 µg/mL	> 9.7 µg/mL	> 9.7 µg/mL	> 9.7 µg/mL	> 9.7 µg/mL		
COc1ccc(Cl)cc1C(=O)NCCOc1ccc2nnc(-c3ccc(F)cc3)n2n1		100%	3.58 µg/mL	> 13.3 µg/mL	> 13.3 µg/mL	> 13.3 µg/mL	> 13.3 µg/mL	4.29 µg/mL (≈ 9.71 µM)	0%	33.33%
Cc1ccc(NC(=O)c2oc3ccccc3c2NC(=O)CC(c2ccccc2)c2ccccc2)cc1C	0%	100%	6.7 µM	> 14.7 µg/mL	> 14.7 µg/mL	> 14.7 µg/mL	> 14.7 µg/mL	4.75 µg/mL (≈ 9.71 µM)		
CN(C)CCCN(C(=O)c1cc(-c2cccs2)nc2ccccc12)c1nc2c(F)cccc2s1	0%	100%	4.3 µM	0.383 µg/mL (≈ 0.781 µM)	4.32 µg/mL (≈ 8.81 µM)	4.21 µg/mL (≈ 8.58 µM)	1.2 µg/mL (≈ 2.44 µM)	5.12 µg/mL (≈ 10.4 µM)		
Cn1ncc2c(N3CCOCC3)nc(NCCc3c[nH]c4ccccc34)nc21 [TDR79432]	0%	100%	3.8 µM	> 11.3 µg/mL	2.69 µg/mL (≈ 7.11 µM)	3.75 µg/mL (≈ 9.93 µM)	5.13 µg/mL (≈ 13.6 µM)	> 11.3 µg/mL		
CCOC(=O)c1oc2ccccc2c1NC(=O)c1cc(C)no1		100%	2.21 µg/mL	> 9.43 µg/mL	> 9.43 µg/mL	> 9.43 µg/mL	> 9.43 µg/mL	> 9.43 µg/mL	0%	20%
O=C(NCCOc1ccc2nnc(-c3ccccc3)n2n1)c1ccccc1C(F)(F)F		100%	3.38 µg/mL	> 12.8 µg/mL	> 12.8 µg/mL	> 12.8 µg/mL	> 12.8 µg/mL	> 12.8 µg/mL	0%	33.33%
C#CCn1/c(=N\C(=O)c2cc(C)no2)sc2cc(S(N)(=O)=O)ccc21		100%	3.16 µg/mL	> 11.3 µg/mL	> 11.3 µg/mL	> 11.3 µg/mL	> 11.3 µg/mL	> 11.3 µg/mL	0%	0%
